Measured values as given in ChEMBL document CHEMBL1687852, “Steroids with aromatic A-rings from the Hainan soft coral Dendronephthya studeri Ridley” (J Nat Prod, 2011).
The source made the active and inactive calls. No cut-off for these calls is given here.

Key:
Format in all cases: functional, cell-based
[1] = test system: Bel-7402; experiment: Cytotoxicity against human Bel7402 at 20 ug/ml by MTT assay
In short: (§1)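 Growth of the tumour cell lines was tested with compound at concentrations up to 20 μg/mL. The lines were human lung adenocarcinoma A549, BEL-7402, human promyelocytic leukaemia HL-60 and murine lymphocytic leukaemia P388.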

[2] = test system: P388; experiment: Cytotoxicity against mouse P388 at 20 ug/ml by MTT assay; in short: as §1
[3] = test system: HL-60; experiment: Cytotoxicity against human HL60 at 20 ug/ml by MTT assay; in short: as §1
[4] = test system: A549; experiment: Cytotoxicity against human A549 at 20 ug/ml by SRB assay; in short: as §1
[5] = test system: Bel-7402; experiment: Cytotoxicity against human Bel7402 by MTT assay

SMILES: CC(C)CCC[C@@H](C)[C@H]1CC[C@H]2[C@@H]3CCc4cc(O)ccc4[C@H]3CC[C@]12C
- Activity [1]: inactive
- Activity [2]: inactive
- Activity [3]: inactive
- Activity [4]: inactive

SMILES: CC(C)C/C=C/[C@@H](C)[C@H]1CC[C@H]2[C@@H]3CCc4cc(O)ccc4[C@H]3CC[C@]12C
- Activity [1]: inactive
- Activity [2]: inactive
- Activity [3]: inactive
- Activity [4]: inactive

SMILES: CC(C)[C@@H](C)/C=C/[C@@H](C)[C@H]1CC[C@H]2[C@@H]3CCc4cc(O)ccc4[C@H]3CC[C@]12C
- Activity [1]: inactive
- Activity [2]: inactive
- Activity [3]: inactive
- Activity [4]: inactive

SMILES: CC(C)/C=C/[C@@H](C)[C@H]1CC[C@H]2[C@@H]3CCC4=CC(=O)C=C[C@]4(C)[C@H]3CC[C@]12C
- Activity [1]: inactive
- Activity [2]: inactive
- Activity [3]: inactive
- Activity [4]: inactive

SMILES: CC(C)[C@H](C)/C=C/[C@@H](C)[C@H]1CC[C@H]2[C@@H]3CCc4cc(O)ccc4[C@H]3CC[C@]12C
- Activity [1]: inactive
- Activity [2]: inactive
- Activity [3]: inactive
- Activity [4]: inactive

SMILES: C=C(CC[C@@H](C)[C@H]1CC[C@H]2[C@@H]3CCc4cc(O)ccc4[C@H]3CC[C@]12C)C(C)C
- Activity [1]: inactive
- Activity [2]: inactive
- Activity [3]: inactive
- Activity [4]: inactive

SMILES: C=C(CC[C@@H](C)[C@H]1CC[C@H]2[C@@H]3CCC4=CC(=O)C=C[C@]4(C)[C@H]3CC[C@]12C)C(C)C
- Activity [1]: inactive
- Activity [2]: inactive
- Activity [3]: inactive
- Activity [4]: inactive

SMILES: CC1CC1/C=C/[C@@H](C)[C@H]1CC[C@H]2[C@@H]3CCc4cc(O)ccc4[C@H]3CC[C@]12C (stereo partly specified)
- Activity [1]: inactive
- Activity [2]: inactive
- Activity [3]: inactive
- Activity [4]: inactive

SMILES: CC(C)C/C=C/[C@@H](C)[C@H]1CC[C@H]2[C@@H]3CCC4=CC(=O)C=C[C@]4(C)[C@H]3CC[C@]12C
- Activity [1]: inactive
- Activity [2]: inactive
- Activity [3]: inactive
- Activity [4]: inactive

SMILES: CC(C)/C=C/[C@@H](C)[C@H]1CC[C@H]2[C@@H]3CCc4cc(O)ccc4[C@H]3CC[C@]12C
- Activity [1]: inactive
- Activity [2]: inactive
- Activity [3]: inactive
- Activity [4]: inactive

SMILES: COC(=O)[C@H](CCCC(C)C)[C@H]1CC[C@H]2[C@@H]3CC[C@H]4CC(=O)C=C[C@]4(C)[C@H]3CC[C@]12C
- Activity [5]: Active
